CRFBP-R2 block – antagonists of CRF-binding protein/CRF-R2 receptor complex; HEK293 CRF-R2/CRF-BP, CRF-induced calcium fluorescence; inhibition, % at 11.8 µM; actives 0.59% (n = 350,000); AID 588475;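 active = inhibition of the ligand-induced calcium signal above about 50% at the single tested concentration, limit read from the data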
DDE Tn7 FP inh – inhibitors of Tn7 peptide binding to human fibrin DD(E); P02675; FP displacement of FITC-Tn7 peptide from fibrin DD(E); 0% = median of compound wells per plate; inhibition, % at 8.3 µM; actives 0.13% (n = 370,000); AID 720508;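 active = inhibition above the mean of compounds falling within the control limits plus 3 SD of them, cut at about 14% in these data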
Target sequence (P02675 whole entry, looked up): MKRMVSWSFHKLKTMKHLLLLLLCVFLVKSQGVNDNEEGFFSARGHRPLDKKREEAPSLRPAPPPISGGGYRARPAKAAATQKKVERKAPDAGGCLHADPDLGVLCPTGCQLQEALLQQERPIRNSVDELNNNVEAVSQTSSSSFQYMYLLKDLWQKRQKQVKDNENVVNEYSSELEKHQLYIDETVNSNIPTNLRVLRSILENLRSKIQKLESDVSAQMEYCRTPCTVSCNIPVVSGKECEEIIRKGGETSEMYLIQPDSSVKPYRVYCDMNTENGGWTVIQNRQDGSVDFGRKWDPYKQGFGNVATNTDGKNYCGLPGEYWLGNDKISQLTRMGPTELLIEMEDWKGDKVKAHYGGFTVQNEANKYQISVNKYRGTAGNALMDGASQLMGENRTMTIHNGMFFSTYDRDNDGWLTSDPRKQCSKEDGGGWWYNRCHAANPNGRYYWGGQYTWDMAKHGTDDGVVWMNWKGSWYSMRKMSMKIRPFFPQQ
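Also added: labelled Tn7 tracer, 0.1 µM; Assay system: human fibrin DD(E) protein; Amount: 2 µM fibrin DD(E); Schedule: 10 min compound pre-incubation, 3 h probe incubation at room temperature; Repeats: one replicate per compound; Read-out basis: percent inhibition; Measured by: fluorescence polarization of the labelled Tn7 tracer.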
Tn6 DDE FP – inhibitors of Tn6 peptide binding to human fibrin DD(E); P02675; Fibrin DD(E) TRITC-Tn6 fluorescence polarization displacement; inhibition, % at 8.3 µM; actives 0.21% (n = 370,000);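 active = inhibition above a per-campaign cutoff: mean of compounds within control limits plus 3 SD, cut at about 15% in these data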
CRFR2-BP ag – CRF-BP/CRF-R2 complex agonism; actives 0.46% (n = 350,000); HEK293 CRF-R2/CRF-BP, calcium dye fluorescence (FLIPR); percent of saturating CRF peptide response; AID 588473; activation, % at 13.2 µM;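 active = activation of at least 50%, plus an integration ratio under a set limit after plate pattern correction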
Each line names hits and unclear results; the compound was inactive in the other large screens. Compounds with a hit are over-represented: about 1.2% of the library has one in this group of screens.

CC1Sc2ccc(S(=O)(=O)N3CCC(C(=O)NCC(C)c4ccccc4)CC3)cc2NC1=O (stereo not drawn)	CRFBP-R2 block 53
Cc1ccc(NC(=O)c2ccc([N+](=O)[O-])s2)cc1S(=O)(=O)N1CCOCC1	none
CC(=O)Nc1cc(C(N)=O)c(Cl)cc1Cl	CRFBP-R2 block 72
COC(=O)c1c(-c2ccc(F)cc2)csc1NC(=O)C1CCCO1 (stereo not drawn)	none
CCCCC[C@@H]1C=C(C(=O)O)[C@H](c2cccc(C)c2)N1S(=O)(=O)c1ccc(C)cc1	CRFBP-R2 block 60
COc1ccc(/C=C2\CCC(C3CCCC3)C2=O)cc1 (stereo not drawn)	none
Cc1cc(C(=O)O[C@H]2CCC[C@@]3(C(=O)N(Cc4ccccc4)c4ccccc43)[C@H]2NC(=O)CCc2ccccc2)no1	none (no result: CRFBP-R2 block, CRFR2-BP ag)
CC1(C)CC(=O)C(=Cc2cn(-c3ccccc3)nc2-c2ccc(Cl)cc2)C(=O)C1	CRFR2-BP ag 58
C=CCNC(=O)C1CCCN(S(=O)(=O)c2ccc(-n3cnnn3)cc2)C1 (stereo not drawn)	none
N#Cc1c2ccc(OCC(=O)NCc3ccco3)cc2n2ccccc12	none
CS(=O)(=O)Nc1nc2n(n1)C(c1ccccc1)C=C(c1ccc(Br)cc1)N2 (stereo not drawn)	CRFR2-BP ag 139 (no result: DDE Tn7 FP inh, Tn6 DDE FP)
CCOC(=O)NNC(=O)c1[nH]c2ccc(Br)cc2c1-c1ccccc1	CRFBP-R2 block 57
CCc1nnn2c1Cn1c3ccccc3c(=O)n1[C@@H](C)C2	none (no result: CRFBP-R2 block, CRFR2-BP ag)
O=C(NCc1ccc(F)cc1)c1cccc2c1C(=O)c1ccc(N3CCC(N4CCCCC4)CC3)cc1S2(=O)=O	none
CCCCCCc1cc2cc(C(=O)Nc3ccccc3)c(=O)oc2cc1O	none
N#C/C(=C\c1ccc(N2CCOCC2)o1)c1nc2ccccc2[nH]1	CRFR2-BP ag 94.5
CC(C)(C)C(=O)/C=c1\[nH]c(=O)/c(=C\c2ccc(F)cc2)s1	none
Cc1cc(NC(=O)Cc2ccccc2)ccc1NC(=O)c1cccs1	CRFBP-R2 block 57
Cc1ccc(S(=O)(=O)n2nnc3ccccc32)c(C)c1C	CRFBP-R2 block 93
Cc1ccc([C@H]2C(C(=O)O)=CC[C@@H](c3ccc(C)cc3)N2S(=O)(=O)c2ccc(C)cc2)cc1	CRFBP-R2 block 94
N#C/C(=C\c1ccc(N2CCOCC2)c([N+](=O)[O-])c1)c1nc2ccccc2[nH]1	none
O=C(Nc1cc(Cl)cc(Cl)c1)c1coc(=O)c(Br)c1	CRFBP-R2 block 71
O=C(c1ccc(N2CCNCC2)cc1)c1cccnc1	CRFBP-R2 block 62
COC(=O)c1cc2sc(Cl)cc2n1CC(=O)Nc1ccc(OC)c(OC)c1OC	CRFR2-BP ag 55
COCCn1c(-c2ccccc2)csc1=Nc1cccnc1	CRFBP-R2 block 92.5
CC(C)CNC(=O)c1ccccc1Oc1ccccc1	none
CN(C)c1ccc(/C=C/c2cccc[n+]2[O-])cc1	none
CCOC(=O)/C(=C/C=C1\Sc2cc(C)c(C)cc2N1CC)C(C)=O	CRFR2-BP ag 156
COc1cc2c(cc1[N+](=O)[O-])-c1ccccc1C2	CRFR2-BP ag 87
COc1ccc(/C=c2\s/c(=C/C(=O)c3ccc(C)cc3)[nH]c2=O)cc1OC	CRFR2-BP ag 182
CCCN1CCN(C(=O)c2ccc(CS(=O)c3ccc(Br)cc3)o2)CC1 (stereo not drawn)	none
CCOCCCN(Cc1cc2cc(C)cc(C)c2[nH]c1=O)C(=O)N(CC)CC	CRFBP-R2 block 51.6
CCOC(=O)c1c(-c2ccc(OC)c(OC)c2)csc1NC(=O)C1CCCO1 (stereo not drawn)	CRFBP-R2 block 60
CS(=O)(=O)N1CCc2cc(S(=O)(=O)N3CCN(Cc4ccc5c(c4)OCO5)CC3)ccc21	CRFBP-R2 block 57
O=C(Nc1ccc(-n2cnnn2)cc1)c1cn2ccccc2n1	CRFR2-BP ag 104 (no result: DDE Tn7 FP inh, Tn6 DDE FP)
Cc1ccccc1-c1n[nH]c(=S)n1/N=C/c1c(C)nn(-c2ccccc2)c1C	CRFBP-R2 block 71.3
O=C(c1nc2n(n1)C(c1ccc(Cl)cc1)C=C(c1ccccc1)N2)N1CCOCC1 (stereo not drawn)	CRFR2-BP ag 97
CCCCC[C@@H]1C=C(C(=O)O)[C@H](c2ccc(Cl)c(Cl)c2)N1S(=O)(=O)c1ccc(C)cc1	none
NC(=O)c1ccc(C2SCC(=O)N2Cc2ccccc2)cc1 (stereo not drawn)	CRFBP-R2 block 78
CN1C(=O)C(N=Nc2ccc([N+](=O)[O-])cc2)SC1=S (stereo not drawn)	CRFBP-R2 block 68, CRFR2-BP ag 70
O=S(=O)(CC1NCc2cc(F)ccc21)NCc1ccc(F)cc1 (stereo not drawn)	none (no result: CRFBP-R2 block, CRFR2-BP ag)
Cc1ccc(-n2nc3c(=O)n(CC(=O)NCc4cccs4)nc(C)c3c2C)cc1	CRFBP-R2 block 64
O=C(Nc1ncc(S(=O)(=O)c2ccc([N+](=O)[O-])cc2)s1)c1ccccc1F	CRFR2-BP ag 57
Cc1cc(C)c2nc(NC(=O)c3ccc4c(=O)n5c(nc4c3)CCCCC5)sc2c1	CRFBP-R2 block 59
Cn1cccc1C(=O)N1CCN(S(=O)(=O)c2ccc(C(C)(C)C)cc2)CC1	none (no result: CRFBP-R2 block, CRFR2-BP ag)
COC(=O)[C@H](C(C)C)N(CCc1cn(CC2CCCCC2)nn1)S(=O)(=O)c1ccccc1Br	none (no result: CRFBP-R2 block, CRFR2-BP ag)
O=C(COC(=O)CCc1ccc(S(=O)(=O)N2CCOCC2)cc1)Nc1ccccc1OC(F)F	CRFBP-R2 block 105
Cc1cc(C)c2c(N)c(C(=O)c3ccc(Cl)cc3)sc2n1	none
CCC(C)NC(=O)Cn1cnc2sc(C)c(S(=O)(=O)N3CCCCC3)c2c1=O (stereo not drawn)	CRFBP-R2 block 62
Cc1ccc(CNC(=O)CN(c2ccc(C)cc2)S(=O)(=O)c2c(C)nn(C)c2C)cc1	CRFBP-R2 block 82.6
CCC(=O)Nc1ccc(N/C(N)=N/c2nc(C)cc(C)n2)cc1	none
CC(=O)OCCn1c(C)[n+](CCOC(C)=O)c2cc(Cl)c(Cl)cc21	none
COC(=O)c1cccc(Cn2ccc3ccc(-c4ccc5ccn(C(=O)c6ccccc6OC)c5c4)cc32)c1	none (no result: CRFBP-R2 block, CRFR2-BP ag)
COc1ccc(OC)c(S(=O)(=O)N2CCc3ccccc32)c1	none
CCCCCCc1cc2cc(C(=O)NCc3ccccc3)c(=N)oc2cc1O	CRFR2-BP ag 175
O=C(Nc1ccccc1N1CCCCC1)C1CCN(C(=O)c2ccc(Cl)cc2)CC1	CRFBP-R2 block 100
COc1ccc2c(c1)CO[C@@]21O[C@H](CCO)C[C@H](O)[C@H]1O	none (no result: CRFBP-R2 block, CRFR2-BP ag)
N#Cc1c(C(F)(F)F)cc(-c2ccccc2)nc1SCc1nc(N)nc(N2CCOCC2)n1	CRFR2-BP ag 69
Cc1c(C(=O)Nc2c(F)cccc2F)sc2ncn(CC(=O)N3CCCCC3)c(=O)c12	CRFBP-R2 block 78
CCOC(=O)CC[C@@H]1CC[C@]2(CCCN(C(=O)C3CCCC3)C2)O1	none (no result: CRFBP-R2 block, CRFR2-BP ag)
COC(=O)[C@@]1(OC(C)=O)CC(OC(C)=O)[C@H](OC(C)=O)[C@H](OC(C)=O)C1Br (stereo partly drawn)	none (no result: CRFBP-R2 block, CRFR2-BP ag)
N#C/C(=C\c1ccccc1C(=O)O)c1nc2ccccc2[nH]1	none
Cc1cccc(N/C(N)=N/c2nc(C)cc(C)n2)c1	CRFR2-BP ag 81
COc1ccc(C(C)=O)cc1CSc1nnc2c(Cl)cc(Cl)cn12	CRFBP-R2 block 55

Bioassay records (PubChem BioAssay)
